Data as given in PMC9060504 (Proceedings of the National Academy of Sciences of the …, 2022).

Columns and labels:
[1] = target: T1, STIM1 together with Orai3 (Homo sapiens, UniProt Q9BRQ5); settings: cited from earlier work
[2] = system: NFAT transcription in Jurkat NFAT-P/Luciferase (JNL) cells; assay: NFAT-dependent luciferase assay in JNL cells; type: cell-based, human; settings: 100 μM
[3] = system: EMT6-GFP murine breast cancer cells; assay: Pulmonary metastatic assay; type: in vivo, mouse
Procedure, shortened: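 EMT6-GFP cells were treated for 1 h with 1% DMSO or 200 µM test compound, with or without 10 s of 365 nm light (16 mW/cm²) at 0, 30 and 60 min. They were then washed and injected into the tail vein of 8-wk BALB/c mice (5 × 10⁴ cells). After 20 min, lungs were perfused, agarose-inflated and cut into 1–2 mm slices. Slices were cultured 7 d at 37 °C, and GFP⁺ colonies counted (3 slices/mouse, 5 mice/group). GFP⁺ cell percentage was then measured by flow cytometry.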

[4] = target: STIM1 (Homo sapiens, UniProt Q13586); assay: TIRFM of STIM1 clustering at ER–PM junctions; type: cell-based; settings: 100 μM, after ER Ca2+ depletion with TG
Procedure, shortened: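 TIRFM used a 100× (N.A. 1.49) objective. STIM1-mCherry cells were held in zero-Ca2+ solution with 400 nM thapsigargin for 10 min, then received 100 μM test compound and were imaged before and 20 min after. Orai1-EGFP/STIM1-mCherry cells were preincubated with 100 μM compound in zero Ca2+ and imaged before and 10 min after adding 400 nM thapsigargin.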

[5] = target: Orai1 P245L (Homo sapiens, UniProt Q96D31, P245L); assay: Current recording, constitutively open Orai1 P245L mutant; type: cell-based; settings: 10 μM
Procedure, shortened: (§1)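 Whole-cell currents were recorded from cells expressing the Orai1 mutant or the chimera (the chimera with STIM1). Cells were superfused with extracellular solution containing 10 mM Ca2+, with or without 10 μM test compound or 10 μM La3+. During recording, cells were kept dark or illuminated at the indicated wavelengths. Time courses and I-V plots were collected.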

[6] = target: T2, Orai3 (Homo sapiens, UniProt Q9BRQ5); assay: Current recording, HEK293 cells expressing Orai3 alone; type: cell-based; settings: 100 μM, with or without 360 nm light
[7] = target: STIM1 together with Orai2 (Homo sapiens, UniProt Q96SN7); assay: Whole-cell patch-clamp CRAC current in cells coexpressing STIM1 and Orai2; type: cell-based
[8] = target: T1, STIM1 together with Orai3; assay: Whole-cell patch-clamp CRAC current in cells coexpressing STIM1 and Orai3; type: cell-based
[9] = Photostability under repeated illumination; type: physicochemical; settings: eight cycles 365/520 nm, 1% DMSO in PBS
Procedure, shortened: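 Test compound at 26 μM in 1% DMSO/PBS was exposed to eight cycles of alternating 5-min 365 nm and 520 nm LED illumination. Absorbance at 329 nm was recorded throughout.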

[10] = target: T3, Orai1 (Homo sapiens, UniProt Q96D31); assay: Ca2+ imaging of SOCE, Orai TKO HEK293 cells expressing STIM1 and Orai1; type: cell-based; settings: 100 μM, dark
Target sequence in this assay (Q96D31 whole entry): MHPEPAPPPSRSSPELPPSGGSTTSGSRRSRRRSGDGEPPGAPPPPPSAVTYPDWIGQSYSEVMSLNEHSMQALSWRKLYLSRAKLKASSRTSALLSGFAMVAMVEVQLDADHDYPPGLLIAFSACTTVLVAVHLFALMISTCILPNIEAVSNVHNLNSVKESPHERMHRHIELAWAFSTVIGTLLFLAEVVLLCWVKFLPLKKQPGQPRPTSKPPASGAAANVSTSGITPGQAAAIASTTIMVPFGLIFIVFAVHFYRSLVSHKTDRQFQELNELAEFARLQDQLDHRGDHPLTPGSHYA
Target sequence in this assay (Q13586 23-685 partner): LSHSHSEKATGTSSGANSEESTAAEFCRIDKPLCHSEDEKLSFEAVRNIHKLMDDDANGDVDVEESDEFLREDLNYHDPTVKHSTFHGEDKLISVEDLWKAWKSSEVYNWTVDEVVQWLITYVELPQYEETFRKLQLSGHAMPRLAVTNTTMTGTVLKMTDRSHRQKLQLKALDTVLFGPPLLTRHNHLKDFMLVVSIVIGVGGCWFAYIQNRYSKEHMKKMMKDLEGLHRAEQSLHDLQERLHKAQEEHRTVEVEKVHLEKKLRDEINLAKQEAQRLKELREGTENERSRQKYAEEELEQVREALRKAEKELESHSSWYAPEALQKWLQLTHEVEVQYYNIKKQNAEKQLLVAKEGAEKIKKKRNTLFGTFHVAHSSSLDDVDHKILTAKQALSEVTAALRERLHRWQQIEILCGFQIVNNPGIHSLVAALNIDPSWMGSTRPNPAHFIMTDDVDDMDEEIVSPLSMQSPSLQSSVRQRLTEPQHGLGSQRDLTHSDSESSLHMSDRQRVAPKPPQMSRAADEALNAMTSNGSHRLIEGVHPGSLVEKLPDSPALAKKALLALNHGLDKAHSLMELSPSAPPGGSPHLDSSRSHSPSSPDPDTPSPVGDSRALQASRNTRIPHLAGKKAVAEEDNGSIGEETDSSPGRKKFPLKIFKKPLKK

[11] = Trans:cis isomer ratio by 1H NMR; type: physicochemical
[12] = target: STIM1 and Orai1 (CRAC channel) (Homo sapiens, UniProt Q96D31); assay: Whole-cell patch-clamp CRAC current in HEK293 cells expressing STIM1 and Orai1; type: cell-based
[13] = system: O3N–O1C chimeric Orai channel; assay: Current recording, STIM1 with chimeric O3N–O1C channel; type: cell-based; settings: 10 μM
Procedure, shortened: as §1

[14] = system: O1N–O3C chimeric Orai channel; assay: Current recording, STIM1 with chimeric O1N–O3C channel; type: cell-based; settings: 10 μM
Procedure, shortened: as §1

[15] = system: capsaicin-induced nocifensive behavior; assay: Capsaicin-induced forelimb eye wiping test; type: in vivo, mouse
Procedure, shortened: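 Male C57BL/6JOLAHSD mice (3–4 wk, 5–6 per group) were handled for 2 d and habituated to the cage for 10 min. A 10-μL drop went to the right eye: vehicle (0.1% ethanol in SES), 1 μM capsaicin, 100 μM test compound, or capsaicin plus compound. Forelimb wipes were counted for 5 min, starting 5 min after dosing. Where used, 365 nm light (16 mW/cm², 3 cm, 60 s) was given and counting began 5 min later. Light alone was also tested.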

[16] = system: InsP3R; assay: Ca2+ imaging of IP3-mediated ER Ca2+ release in STIM DKO cells; type: cell-based; settings: 100 μM
Procedure, shortened: (§2)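 Cells were loaded with 5 μM Cal-590 in Ringer's solution for 60 min, excited at 560 nm, and imaged every 3 or 10 s. Each experiment recorded 10 to 97 cells, and their responses were averaged. The Ca2+ change after activating each transport mechanism with 100 μM test compound present was normalized to the change in DMSO-treated control cells.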

[17] = target: T2, Orai3; assay: Ca2+ imaging of SOCE, Orai TKO HEK293 cells expressing STIM1 and Orai3; type: cell-based; settings: 100 μM, dark
[18] = target: TRPV1 (Homo sapiens, UniProt Q8NER1); assay: Ca2+ imaging of TRPV1-mediated Ca2+ influx in STIM DKO cells; type: cell-based; settings: 100 μM
Procedure, shortened: as §2

[19] = target: T3, Orai1; type: cell-based; settings: Orai1 alone, 100 μM, with or without 360 nm light
Target sequence in this assay (Q96D31 whole entry): as the sequence (Q96D31 whole entry) above

[20] = target: Orai2 (Homo sapiens, UniProt Q96SN7); assay: Ca2+ imaging of SOCE, Orai TKO HEK293 cells expressing STIM1 and Orai2; type: cell-based; settings: 100 μM, dark
[21] = target: TRPC6 (Homo sapiens, UniProt Q9Y210); assay: Ca2+ imaging of TRPC6-mediated Ca2+ influx in STIM DKO cells; type: cell-based; settings: 100 μM
Procedure, shortened: as §2

[22] = target: TRPC3 (Homo sapiens, UniProt Q13507); assay: Ca2+ imaging of TRPC3-mediated Ca2+ influx in STIM DKO cells; type: cell-based; settings: 100 μM
Procedure, shortened: as §2

[23] = system: SOCE in HEK293 cells; assay: Ca2+ imaging of SOCE in HEK293 cells; type: cell-based; settings: 100 μM, 1 mM Ca2+, TG
[24] = target: Orai1 V102A (Homo sapiens, UniProt Q96D31, V102A); assay: Current recording, constitutively open Orai1 V102A mutant; type: cell-based; settings: 10 μM
Procedure, shortened: as §1

[25] = system: SOCE in TG neurons; assay: Ca2+ imaging of SOCE in cultured trigeminal ganglion neurons; type: cell-based, mouse; settings: 100 μM
Procedure, shortened: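 Mouse trigeminal ganglion neurons were acutely dissociated, cultured and loaded with Cal-590. They were held for 10 min in Ca2+-free solution with 1 μM thapsigargin, with or without 100 μM test compound. SOCE was then induced by superfusion with 0.5 mM Ca2+, without or with 360 nm illumination. Fluorescence time courses came from n = 71 to 179 cells per group.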

[26] = target: NCX1 (Homo sapiens, UniProt P32418); assay: Ca2+ imaging of reverse Na+/Ca2+ exchange in cells overexpressing NCX1; type: cell-based
Procedure, shortened: as §2

[27] = cells treated with 200 μM, no illumination

Sequence of STIM1 and Orai1 (CRAC channel) (Q96D31 whole entry): as above
Sequence of STIM1 and Orai1 (CRAC channel) (Q13586 23-685 partner): as the sequence (Q13586 23-685 partner) above
Sequence of TRPV1 (Q8NER1 whole entry, species assumed): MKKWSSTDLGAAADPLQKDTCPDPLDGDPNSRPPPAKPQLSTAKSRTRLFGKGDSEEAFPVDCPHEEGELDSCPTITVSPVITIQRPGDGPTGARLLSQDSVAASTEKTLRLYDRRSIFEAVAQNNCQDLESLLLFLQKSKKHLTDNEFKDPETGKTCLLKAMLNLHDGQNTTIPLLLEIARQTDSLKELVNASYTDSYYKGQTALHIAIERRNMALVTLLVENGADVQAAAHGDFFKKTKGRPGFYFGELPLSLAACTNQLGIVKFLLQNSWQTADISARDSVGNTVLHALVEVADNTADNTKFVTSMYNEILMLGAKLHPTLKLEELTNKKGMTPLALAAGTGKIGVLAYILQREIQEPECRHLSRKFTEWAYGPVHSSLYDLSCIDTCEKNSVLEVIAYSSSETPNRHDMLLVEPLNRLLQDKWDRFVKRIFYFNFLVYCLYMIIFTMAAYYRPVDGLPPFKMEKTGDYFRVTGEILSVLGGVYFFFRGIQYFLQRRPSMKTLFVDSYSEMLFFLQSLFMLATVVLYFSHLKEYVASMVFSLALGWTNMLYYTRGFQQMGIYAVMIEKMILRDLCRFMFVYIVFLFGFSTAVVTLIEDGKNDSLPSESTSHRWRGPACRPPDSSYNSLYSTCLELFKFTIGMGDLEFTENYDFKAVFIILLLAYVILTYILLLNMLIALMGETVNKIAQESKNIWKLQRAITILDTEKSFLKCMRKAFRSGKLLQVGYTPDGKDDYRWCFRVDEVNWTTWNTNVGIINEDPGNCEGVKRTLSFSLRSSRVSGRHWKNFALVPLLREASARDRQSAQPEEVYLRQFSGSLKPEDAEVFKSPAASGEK
Sequence of STIM1 (Q13586 23-685, species assumed): as the sequence (Q13586 23-685 partner) above
Sequence of TRPC3 (Q13507 whole entry, species assumed): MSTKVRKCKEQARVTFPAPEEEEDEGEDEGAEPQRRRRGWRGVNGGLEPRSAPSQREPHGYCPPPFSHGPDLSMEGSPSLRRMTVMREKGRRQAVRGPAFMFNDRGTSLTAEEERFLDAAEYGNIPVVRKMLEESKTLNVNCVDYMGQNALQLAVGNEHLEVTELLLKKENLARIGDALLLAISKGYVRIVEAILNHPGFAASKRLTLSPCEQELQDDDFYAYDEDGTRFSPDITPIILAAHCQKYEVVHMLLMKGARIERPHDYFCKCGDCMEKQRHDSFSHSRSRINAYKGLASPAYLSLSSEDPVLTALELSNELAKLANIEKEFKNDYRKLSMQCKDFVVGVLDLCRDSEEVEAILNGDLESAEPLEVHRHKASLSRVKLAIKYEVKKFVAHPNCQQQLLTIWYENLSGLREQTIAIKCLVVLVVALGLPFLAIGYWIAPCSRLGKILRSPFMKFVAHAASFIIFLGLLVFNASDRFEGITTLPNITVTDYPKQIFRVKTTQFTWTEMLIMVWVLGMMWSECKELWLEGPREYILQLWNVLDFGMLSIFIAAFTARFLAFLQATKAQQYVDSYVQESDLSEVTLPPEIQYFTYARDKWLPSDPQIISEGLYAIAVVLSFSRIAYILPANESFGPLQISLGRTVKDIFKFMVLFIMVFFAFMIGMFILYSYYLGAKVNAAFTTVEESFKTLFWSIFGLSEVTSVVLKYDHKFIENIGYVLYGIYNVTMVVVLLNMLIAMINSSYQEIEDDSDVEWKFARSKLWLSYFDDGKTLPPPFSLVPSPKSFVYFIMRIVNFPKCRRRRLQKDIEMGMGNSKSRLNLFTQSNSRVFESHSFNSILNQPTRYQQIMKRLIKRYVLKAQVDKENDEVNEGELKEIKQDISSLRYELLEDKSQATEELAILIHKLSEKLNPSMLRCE
Sequence of NCX1 (P32418 36-973): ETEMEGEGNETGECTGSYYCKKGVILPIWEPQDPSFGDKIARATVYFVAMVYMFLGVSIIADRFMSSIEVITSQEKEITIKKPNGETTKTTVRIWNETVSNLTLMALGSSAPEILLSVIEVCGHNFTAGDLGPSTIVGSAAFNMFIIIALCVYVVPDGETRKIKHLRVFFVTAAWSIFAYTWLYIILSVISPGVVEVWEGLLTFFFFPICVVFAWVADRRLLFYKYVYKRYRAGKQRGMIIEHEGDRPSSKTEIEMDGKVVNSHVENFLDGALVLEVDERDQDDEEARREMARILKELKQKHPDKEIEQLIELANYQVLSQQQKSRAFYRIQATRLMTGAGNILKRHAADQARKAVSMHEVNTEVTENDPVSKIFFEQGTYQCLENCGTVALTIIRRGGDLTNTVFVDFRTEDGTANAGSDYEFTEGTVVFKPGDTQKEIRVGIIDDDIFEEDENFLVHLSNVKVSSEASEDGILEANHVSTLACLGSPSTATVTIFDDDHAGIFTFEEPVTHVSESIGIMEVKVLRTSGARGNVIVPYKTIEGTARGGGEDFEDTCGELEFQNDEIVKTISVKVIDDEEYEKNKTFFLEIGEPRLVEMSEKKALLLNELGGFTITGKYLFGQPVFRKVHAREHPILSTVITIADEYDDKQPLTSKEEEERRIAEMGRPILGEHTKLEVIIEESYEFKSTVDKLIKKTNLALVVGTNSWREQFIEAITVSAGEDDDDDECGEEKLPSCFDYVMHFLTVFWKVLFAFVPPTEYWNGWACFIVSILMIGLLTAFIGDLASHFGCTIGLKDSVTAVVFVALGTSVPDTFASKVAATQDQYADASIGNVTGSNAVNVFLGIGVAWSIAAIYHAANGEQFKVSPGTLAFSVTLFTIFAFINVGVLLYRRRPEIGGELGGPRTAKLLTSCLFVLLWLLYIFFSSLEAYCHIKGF
Sequence of TRPC6 (Q9Y210 whole entry, species assumed): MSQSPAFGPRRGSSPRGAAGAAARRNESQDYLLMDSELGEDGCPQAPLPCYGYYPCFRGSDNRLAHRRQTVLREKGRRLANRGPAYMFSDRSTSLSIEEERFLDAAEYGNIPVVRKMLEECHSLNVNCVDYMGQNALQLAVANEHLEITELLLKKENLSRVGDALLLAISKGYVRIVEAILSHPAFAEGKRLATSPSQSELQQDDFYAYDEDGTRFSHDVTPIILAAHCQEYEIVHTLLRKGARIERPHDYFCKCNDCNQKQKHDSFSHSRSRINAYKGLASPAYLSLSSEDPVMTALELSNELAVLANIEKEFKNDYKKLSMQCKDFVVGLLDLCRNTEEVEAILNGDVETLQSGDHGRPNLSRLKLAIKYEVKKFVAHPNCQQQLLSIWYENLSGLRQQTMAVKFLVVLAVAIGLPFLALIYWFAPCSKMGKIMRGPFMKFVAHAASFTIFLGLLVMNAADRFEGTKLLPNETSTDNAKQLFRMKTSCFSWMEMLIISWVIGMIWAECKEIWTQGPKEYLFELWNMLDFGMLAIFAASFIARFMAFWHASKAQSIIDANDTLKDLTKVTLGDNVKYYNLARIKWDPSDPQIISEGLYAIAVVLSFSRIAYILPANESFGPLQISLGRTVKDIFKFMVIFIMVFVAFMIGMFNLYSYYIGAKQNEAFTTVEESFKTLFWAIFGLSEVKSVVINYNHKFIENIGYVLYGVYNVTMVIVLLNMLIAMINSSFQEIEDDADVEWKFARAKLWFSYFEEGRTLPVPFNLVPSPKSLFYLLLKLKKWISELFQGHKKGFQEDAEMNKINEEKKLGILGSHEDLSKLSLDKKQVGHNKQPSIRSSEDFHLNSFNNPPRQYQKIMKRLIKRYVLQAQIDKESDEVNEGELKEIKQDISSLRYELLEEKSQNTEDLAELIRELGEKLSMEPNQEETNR
Sequence of Orai1 V102A (Q96D31 whole entry V102A): as the sequence (Q96D31 whole entry) above, with V102A counted along it
Sequence of Orai1 P245L (Q96D31 whole entry P245L, the tested form may be a part): as the sequence (Q96D31 whole entry) above, with P245L counted along it

O=C(Nc1ccn(Cc2ccccc2Oc2ccccc2)n1)c1c(F)cccc1F [GSK5503A]
Sensitivity of Orai3 current [1]: sensitive

O=C(Nc1ccn(Cc2ccc(O)cc2C(F)(F)F)n1)c1c(F)cccc1F [GSK7975A]
Sensitivity of Orai3 current [1]: sensitive

OB(O)c1ccc(/N=N/c2ccccc2)cc1 [LOCI-1]
Inhibition of NFAT transcription ([2]; 16 h, in the dark): more than 80% | NFAT transcription after 365 nm light ([2]; two pulses of 365 nm light): fully restore transcription to control levels | GFP-positive cancer cells in lung tissue ([3]; cells treated with 200 μM and 365 nm illumination): ~1.3% | GFP-positive cancer cells in lung tissue [3, 27]: ~0.65% | Number of metastatic colonies vs DMSO [3, 27]: significantly fewer metastatic colonies | Effect on clustering of STIM1 in puncta at ER–PM junctions [4]: did not affect | Effect on Orai1 P245L current [5]: strongly inhibited | Current change on application [6]: did not induce a notable current change | Ki [7]: 15.5 ± 1.8 µM | Ki [8]: 131 ± 24 µM | inhibition at 100 µM ([8]; read-out: Average inhibition of Orai3 activity): ~35% | Photofatigue on repeated illumination [9]: without significant photofatigue | Effect on SOCE mediated by Orai1 [10]: strongly inhibits | Trans isomer content, dark-adapted [11]: 94% | Control of channel activity when infused into the cytosol via the patch pipette ([12]; 0.5 mM in pipette solution): failed to do so | Ki ([12]; Ki, dose-inhibition analysis, HEK293 STIM1+Orai1, LOCI-1 n = 3, LOCI-2 n = 4): 5.5 ± 0.26 µM | Restoration of inhibited current by 360 nm light ([12]; LOCI-1 10 μM, LOCI-2 10 μM, 2-APB 100 μM): fully restored | Effect on O3N–O1C channel current [13]: small and inconsistent effect | Effect on O1N–O3C channel current [14]: strongly inhibited | Eye wiping response, applied alone ([15]; 100 μM alone, topical to eye): neither LOCI-1 nor 365 nm light elicits an appreciable nocifensive behavior | Inhibitory effect on eye wiping after a pulse of 365 nm light ([15]; 100 μM with 1 μM capsaicin, 365 nm 60 s): fully reversed | Eye wiping response, cotreatment with capsaicin ([15]; 100 μM with 1 μM capsaicin, topical to eye, vs capsaicin alone): significantly lower responses | Effect on IP3-mediated Ca2+ release [16]: did not affect | Effect on SOCE mediated by Orai3 [17]: not | Effect on TRPV1-mediated Ca2+ influx [18]: did not affect | TRPV1 activity in presence of cis or trans conformations ([18]; HEK293 STIM DKO cells expressing TRPV1): unchanged | Current change on application [19]: did not induce a notable current change | Effect on SOCE mediated by Orai2 [20]: strongly inhibits | Effect on TRPC6-mediated Ca2+ influx [21]: did not affect | Effect on TRPC3-mediated Ca2+ influx [22]: did not affect | Effect on SOCE [23]: inhibited | Effect on Orai1 V102A current [24]: negligible effect | Effect on SOCE in TG neurons [25]: inhibited | Effect on sodium–calcium exchange activity [26]: did not inhibit
